The record followed here is ChEMBL document CHEMBL1641402, “Use of experimental design for the optimization of the production of new secondary metabolites by two Penicillium species” (J Nat Prod, 2010).

For assay [1], the system named is Mycobacterium tuberculosis. The assay can be described thus: Antimycobacterial activity against Mycobacterium tuberculosis H37Rv. The class given is functional, organism-based.
For assay [2], the system named is Pseudomonas aeruginosa. The assay can be described thus: Antimicrobial activity against Pseudomonas aeruginosa after 24 hrs by broth micro dilution method. The class given is functional. Summed up:
(§1)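 Broth microdilution per NCCLS guidelines: 2-fold serial dilutions in RPMI-1640 buffered to pH 7.5 with 0.165 M MOPS, final 0.5–128 µg/mL. Inocula from 24 h tryptic soy agar cultures at 37 °C, final 10^3/10^4 cells per mL. Kanamycin and polymyxin B as controls. Incubated 24 h at 37 °C, OD 600 nm; MIC is lowest concentration giving complete (90%) growth inhibition.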

Assay [3] deals with Staphylococcus aureus. The assay can be described thus: Antimicrobial activity against Staphylococcus aureus after 24 hrs by broth micro dilution method. The class given is functional. The method, boiled down: as §1
The test system of assay [4] is HTB-129. The assay can be described thus: (§2) Cytotoxicity against human HTB-129 cells after 72 hrs by MTT assay. The class given is functional, cell-based. Summed up: (§3)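 HTB-129 breast carcinoma cells kept in Leibovitz's L-15 with 2 mM L-glutamine, insulin 0.01 mg/mL, 10% FBS, penicillin/streptomycin, 37 °C in air. Seeded at 1 × 10^5 cells/mL, 24 h before dosing. Compounds in DMSO, serially diluted in medium from 200 to 1.76 µg/mL. Exposure 72 h, then MTT 3 h, DMSO solubilization, read at 570 nm. Viability as percent of untreated controls; IC50 fitted.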

Assay [5] relates to Escherichia coli. The assay can be described thus: Antimicrobial activity against Escherichia coli after 24 hrs by broth micro dilution method. The class given is functional. Summed up:
as §1

The test system of assay [6] is Candida albicans. The assay can be described thus: Antimicrobial activity against Candida albicans at 40 ug/disk. The class given is functional, organism-based.
A short description of assay [7]: as §2. The class given is functional, cell-based. Conditions: HTB-129, 72 h. Summed up: as §3
In assay [8] the test system is Candida albicans. The assay can be described thus: Antimicrobial activity against Candida albicans at 8 ug/disk. The class given is functional. Conditions: read-out: IZ.

The structures appear in SMILES notation. The source made the active and inactive calls. The rule behind the calls is not given here.

In general, MIC refers to the lowest concentration that inhibits growth of the organism. A low value points to greater potency. What is called IC50 is the concentration at which inhibition is half-maximal.

With `C=CC(C)(C)[C@]12C=C(OC)C(=O)N3/C(=C/c4c[nH]cn4)C(=O)N[C@@]31N(OC)c1ccccc12`, the inhibition entry in assay [1] is “inactive”.

For the molecule `COc1ccc2c3c1C(=O)CC(C)(C)N3C(=O)[C@@]21C[C@@]2([N+](=O)[O-])CN3CCC[C@@H]3C[C@H]2C1(C)C`, the inhibition entry in assay [1], in assay [2], in assay [3], in assay [4] and in assay [5] was “inactive” each time.

Consider `CC1(C)CC(=O)c2c(ccc3c2NC(=O)[C@]32C[C@@]3([N+](=O)[O-])CN4CCC[C@H]4C[C@@H]3C2(C)C)O1.O=C(O)C(F)(F)F` [CITRINALIN A], for which the inhibition entry in assay [6] was “inactive”. The minimal inhibitory concentration (MIC) in assay [2], in assay [3] and in assay [5] was above 32 µg/mL each time. The same molecule showed an IC50 in assay [7] of 174 µM.

For `COc1ccc2c3c1C(=O)CC(C)(C)N3C(=O)[C@@]21C[C@]2([N+](=O)[O-])CN3CCC[C@@H]3C[C@H]2C1(C)C`, the inhibition entry in assay [1], in assay [2], in assay [3], in assay [4] and in assay [5] was “inactive” each time.

Consider `C[C@@H]1[C@H](O)[C@@H](C)/C=C/C=C/C=C/C=C/C=C/C=C/C=C/[C@H](O[C@@H]2O[C@H](C)[C@@H](O)[C@H](N)[C@@H]2O)C[C@@H]2O[C@](O)(C[C@@H](O)C[C@@H](O)[C@H](O)CC[C@@H](O)C[C@@H](O)CC(=O)O[C@H]1C)C[C@H](O)[C@H]2C(=O)O` [AMPHOTERICIN B], for which the zone of inhibition at 8 µg/disc in assay [8] amounted to 20 mm.

As to `CC1(C)CC(=O)c2c(ccc3c2NC(=O)[C@]32C[C@@]3([N+](=O)[O-])CN4CCC[C@@H]4C[C@@H]3C2(C)C)O1.O=C(O)C(F)(F)F` [CITRINALINE B], in assay [6], the inhibition result was “inactive”. Further, the minimal inhibitory concentration (MIC) in assay [2], in assay [3] and in assay [5] was above 32 µg/mL in each case. The same molecule displayed an IC50 in assay [7] of 194 µM.
